In ChEMBL document CHEMBL4118034, “Orbicularisine: A Spiro-Indolothiazine Isolated from Gills of the Tropical Bivalve Codakia orbicularis” (J Nat Prod, 2017):
Active and inactive are the calls of the source. No cut-off for these calls is given here.

Assays:
[1] = target: Cyclin-dependent kinase 5/CDK5 activator 1 (Homo sapiens) (UniProt Q00535+Q15078); experiment: Inhibition of human CDK5/p25 assessed as residual activity at 16 uM relative to control; assay type: protein-complex assay
Leishmania donovani = experiment: Inhibition of Leishmania donovani TLK assessed as residual activity at 16 uM relative to control
Klebsiella pneumoniae = experiment: Antibacterial activity against Klebsiella pneumoniae ATCC 700603 at 2 to 256 ug/ml measured after 24 hrs; assay type: functional, organism-based
Summary of the method: (§1)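 Stock: 2.7 mg compound in 100 µL DMSO, then diluted with 900 µL distilled water. Working solutions at 256, 128, 64, 32, 16, 8, 4 and 2 µg/mL; 20 µL of each went into 178 µL Mueller-Hinton broth. Inoculum: 2 µL overnight culture at 0.5 McFarland (1.5*10⁸ CFU/mL). Controls: DMSO–water growth and sterility. Incubation 24 h at 37 °C; wells scored by eye as clear or turbid.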

[2] = target: Aurora kinase B (Homo sapiens) (UniProt Q96GD4); experiment: Inhibition of human Aurora-B assessed as residual activity at 16 uM relative to control
[3] = target: Dual specificity tyrosine-phosphorylation-regulated kinase 1A (Rattus norvegicus) (UniProt Q63470); experiment: Inhibition of rat DYRK1A assessed as residual activity at 16 uM relative to control
Enterococcus faecalis = experiment: Antibacterial activity against Enterococcus faecalis ATCC 29212 at 2 to 256 ug/ml measured after 24 hrs; assay type: functional, organism-based; summary of the method: as §1
Streptococcus pneumoniae = experiment: Antibacterial activity against Streptococcus pneumoniae ATCC 49619 at 2 to 256 ug/ml measured after 24 hrs; assay type: functional, organism-based; summary of the method: as §1
[4] = target: CDK9/cyclin T1 (Homo sapiens) (UniProt O60563+P50750); experiment: Inhibition of human CDK9/Cyclin T assessed as residual activity at 16 uM relative to control; assay type: protein-complex assay
[5] = target: Glycogen synthase kinase-3 (Sus scrofa) (UniProt B2LUN4+I6LNT8); experiment: Inhibition of pig GSK3 alpha/beta assessed as residual activity at 16 uM relative to control; assay type: protein assay
[6] = target: T1, Putative casein kinase I (Leishmania major) (UniProt O96999); experiment: Inhibition of Leishmania major CK1 assessed as residual activity at 16 uM relative to control
T1 sequence (whole entry): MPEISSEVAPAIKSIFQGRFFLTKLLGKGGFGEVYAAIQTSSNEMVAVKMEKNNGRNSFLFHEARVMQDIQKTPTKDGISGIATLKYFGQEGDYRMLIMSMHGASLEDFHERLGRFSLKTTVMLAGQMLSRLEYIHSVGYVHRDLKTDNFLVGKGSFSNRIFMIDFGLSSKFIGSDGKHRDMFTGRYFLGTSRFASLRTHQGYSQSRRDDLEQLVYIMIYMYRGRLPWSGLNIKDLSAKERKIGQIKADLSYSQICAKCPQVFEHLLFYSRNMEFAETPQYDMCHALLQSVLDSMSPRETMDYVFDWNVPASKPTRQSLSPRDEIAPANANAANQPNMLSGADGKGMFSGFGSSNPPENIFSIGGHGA

[7] = target: Serine/threonine-protein kinase pim-1 (Homo sapiens) (UniProt P11309); experiment: Inhibition of human Pim1 assessed as residual activity at 16 uM relative to control
Pseudomonas aeruginosa = experiment: Antibacterial activity against Pseudomonas aeruginosa ATCC […] at 2 to 256 ug/ml measured after 24 hrs; assay type: functional, organism-based; summary of the method: as §1
[8] = target: CDK2/Cyclin A2 (Homo sapiens) (UniProt P24941+P20248); experiment: Inhibition of human CDK2/Cyclin A assessed as residual activity at 16 uM relative to control; assay type: protein-complex assay
HCT-116 = experiment: Cytotoxicity against human HCT116 cells up to 100 uM; assay type: functional, cell-based
Escherichia coli = experiment: Antibacterial activity against Escherichia coli ATCC 35218 at 2 to 256 ug/ml measured after 24 hrs; assay type: functional, organism-based; summary of the method: as §1
[9] = target: Receptor-interacting serine/threonine-protein kinase 3 (Homo sapiens) (UniProt Q9Y572); experiment: Inhibition of human RIPK3 assessed as residual activity at 16 uM relative to control
U-87 MG = experiment: Cytotoxicity against human U87MG cells up to 100 uM; assay type: functional, cell-based; conditions: U-87MG ATCC
[10] = target: T2, Serine/threonine-protein kinase haspin (Homo sapiens) (UniProt Q8TF76); experiment: Inhibition of human haspin assessed as residual activity at 16 uM relative to control
T2 sequence (whole entry): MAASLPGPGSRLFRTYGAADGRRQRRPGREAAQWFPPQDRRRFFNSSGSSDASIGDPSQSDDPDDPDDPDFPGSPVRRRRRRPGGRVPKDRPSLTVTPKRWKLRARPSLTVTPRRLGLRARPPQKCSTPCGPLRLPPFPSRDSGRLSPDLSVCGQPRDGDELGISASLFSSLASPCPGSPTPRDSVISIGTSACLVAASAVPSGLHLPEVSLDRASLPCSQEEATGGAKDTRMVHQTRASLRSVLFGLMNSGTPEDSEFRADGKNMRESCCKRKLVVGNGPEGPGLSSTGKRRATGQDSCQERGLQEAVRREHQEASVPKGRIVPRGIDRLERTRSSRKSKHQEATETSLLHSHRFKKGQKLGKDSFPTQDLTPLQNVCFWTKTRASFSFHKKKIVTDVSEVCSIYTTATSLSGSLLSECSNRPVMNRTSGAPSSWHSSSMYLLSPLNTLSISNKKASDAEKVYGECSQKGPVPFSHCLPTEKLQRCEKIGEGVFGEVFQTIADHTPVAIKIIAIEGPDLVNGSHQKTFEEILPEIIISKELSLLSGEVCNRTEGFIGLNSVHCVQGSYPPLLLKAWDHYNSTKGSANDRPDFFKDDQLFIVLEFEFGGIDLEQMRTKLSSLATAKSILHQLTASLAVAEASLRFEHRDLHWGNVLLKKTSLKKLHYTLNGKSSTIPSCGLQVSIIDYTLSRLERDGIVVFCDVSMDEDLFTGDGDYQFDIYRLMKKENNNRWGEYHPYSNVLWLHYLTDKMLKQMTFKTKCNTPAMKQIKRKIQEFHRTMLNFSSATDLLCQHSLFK

Sequence of Cyclin-dependent kinase 5/CDK5 activator 1 (Homo sapiens) (Q00535 whole entry): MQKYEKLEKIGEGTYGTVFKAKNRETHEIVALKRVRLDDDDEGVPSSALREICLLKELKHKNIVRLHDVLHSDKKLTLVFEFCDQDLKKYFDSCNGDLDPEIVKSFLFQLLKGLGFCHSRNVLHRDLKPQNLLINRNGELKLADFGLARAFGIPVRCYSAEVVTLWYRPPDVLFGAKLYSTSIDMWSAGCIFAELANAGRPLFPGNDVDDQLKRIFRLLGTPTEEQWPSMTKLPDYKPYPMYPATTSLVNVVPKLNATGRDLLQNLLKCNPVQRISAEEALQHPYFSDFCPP
Sequence of Cyclin-dependent kinase 5/CDK5 activator 1 (Homo sapiens) (Q15078 99-307 partner limits assumed): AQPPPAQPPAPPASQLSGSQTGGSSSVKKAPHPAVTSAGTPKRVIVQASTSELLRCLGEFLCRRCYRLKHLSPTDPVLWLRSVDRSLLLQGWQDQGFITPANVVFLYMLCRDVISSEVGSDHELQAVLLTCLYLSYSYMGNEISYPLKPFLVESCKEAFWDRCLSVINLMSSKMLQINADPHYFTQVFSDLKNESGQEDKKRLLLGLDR
Sequence of Receptor-interacting serine/threonine-protein kinase 3 (Homo sapiens) (Q9Y572 whole entry, looked up): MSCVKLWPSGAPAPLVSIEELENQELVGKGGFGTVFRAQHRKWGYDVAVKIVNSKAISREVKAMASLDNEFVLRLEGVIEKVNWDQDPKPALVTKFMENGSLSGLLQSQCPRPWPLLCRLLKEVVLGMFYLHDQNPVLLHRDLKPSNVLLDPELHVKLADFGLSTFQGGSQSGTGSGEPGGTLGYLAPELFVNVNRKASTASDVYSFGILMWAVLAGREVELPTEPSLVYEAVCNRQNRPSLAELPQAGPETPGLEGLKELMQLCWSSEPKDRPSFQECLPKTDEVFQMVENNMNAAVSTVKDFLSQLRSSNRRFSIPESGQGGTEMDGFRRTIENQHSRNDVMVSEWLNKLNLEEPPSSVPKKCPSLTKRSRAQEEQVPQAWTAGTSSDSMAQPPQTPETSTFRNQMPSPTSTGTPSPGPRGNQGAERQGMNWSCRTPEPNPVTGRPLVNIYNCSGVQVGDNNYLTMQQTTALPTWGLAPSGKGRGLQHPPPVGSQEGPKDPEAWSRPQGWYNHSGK
Sequence of Serine/threonine-protein kinase pim-1 (Homo sapiens) (P11309 whole entry, looked up): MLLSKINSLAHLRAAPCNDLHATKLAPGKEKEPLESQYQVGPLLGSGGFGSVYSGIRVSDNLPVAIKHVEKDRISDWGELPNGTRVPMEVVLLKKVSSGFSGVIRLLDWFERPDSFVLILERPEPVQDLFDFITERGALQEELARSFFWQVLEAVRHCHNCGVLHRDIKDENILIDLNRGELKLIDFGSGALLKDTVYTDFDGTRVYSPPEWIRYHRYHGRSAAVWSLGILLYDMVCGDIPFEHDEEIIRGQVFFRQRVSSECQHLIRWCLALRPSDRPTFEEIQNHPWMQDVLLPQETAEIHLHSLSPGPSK
Sequence of Aurora kinase B (Homo sapiens) (Q96GD4 whole entry): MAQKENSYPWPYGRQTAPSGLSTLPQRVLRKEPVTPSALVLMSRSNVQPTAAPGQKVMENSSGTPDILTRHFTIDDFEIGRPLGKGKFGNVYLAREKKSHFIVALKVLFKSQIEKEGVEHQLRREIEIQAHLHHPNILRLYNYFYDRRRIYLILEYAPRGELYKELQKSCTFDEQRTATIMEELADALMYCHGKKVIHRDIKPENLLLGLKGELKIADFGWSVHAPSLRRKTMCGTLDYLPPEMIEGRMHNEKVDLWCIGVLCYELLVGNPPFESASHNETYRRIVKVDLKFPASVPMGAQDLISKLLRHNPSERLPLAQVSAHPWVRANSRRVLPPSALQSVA

In the case of `O=C1OC2(C(=O)Nc3ccccc32)C2=C1NCCS2(=O)=O` (stereo not drawn), the Activity [1] is reported as greater than 60%, the Activity (Leishmania donovani) is reported as greater than 60% and the Activity (Klebsiella pneumoniae) is reported as “inactive”. For the same compound, the Activity [2] was greater than 60%, the Activity [3] was greater than 60% and the Activity (Enterococcus faecalis) was “inactive”. For the same compound, the Activity (Streptococcus pneumoniae) was “inactive”, the Activity [4] was greater than 60% and the Activity [5] was greater than 60%. The Activity [6] was greater than 60%, the Activity [7] was greater than 60% and the Activity (Pseudomonas aeruginosa) was “inactive”. The Activity [8] was greater than 60%, the Activity (HCT-116) was “inactive” and the Activity (Escherichia coli) was “inactive”. The Activity [9] was greater than 60%, the Activity (U-87 MG) was “inactive” and the Activity [10] was greater than 60%.
